Compounds with a hit are over-represented: about 3.5% of the library has one in this group of screens.
MrgX1 antagonist: antagonists of human MrgX1 receptor. actives 1.3% (n = 310,000). MRGX1-HEK293 calcium flux, Fluo-4, BAM8-22 antagonism; hits give low values. B-score at 10 µM. Q96LB2;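 active means calcium-response B-score plate-corrected more than 3 library SD below zero, starting fluorescence within 5 deviations, no agonist response on first addition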;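 further: peak minus trough fluorescence over baseline after final BAM8-22 challenge near maximal dose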
Target sequence (Q96LB2 whole entry, looked up): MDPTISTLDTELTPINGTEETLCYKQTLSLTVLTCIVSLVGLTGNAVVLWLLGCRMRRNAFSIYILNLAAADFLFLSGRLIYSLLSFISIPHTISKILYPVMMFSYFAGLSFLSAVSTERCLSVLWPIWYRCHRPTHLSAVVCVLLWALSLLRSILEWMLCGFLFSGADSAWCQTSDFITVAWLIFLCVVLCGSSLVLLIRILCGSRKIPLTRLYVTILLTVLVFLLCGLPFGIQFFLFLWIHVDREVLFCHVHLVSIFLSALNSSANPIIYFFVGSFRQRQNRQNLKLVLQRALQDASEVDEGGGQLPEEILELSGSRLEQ
RGS4 pot: RGS4 potentiation or activation; HEK293 M3R/inducible RGS4, carbachol calcium flux Fluo4; hits give low values; B-score at 10 µM; actives 0.92% (n = 310,000); AID 463111;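 active means B-score of the integrated calcium signal more than 4 SD below the library mean, with starting fluorescence not abnormally high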;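 further: negative B-score means reduced calcium response which marks RGS4 activation or potentiation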
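test system = M3R-expressing HEK293 line, RGS4 induced by doxycycline | probe or stimulus = carbachol at ECmax as muscarinic agonist stimulus | timing = dye loading 30 min 37 °C, buffer rest 30 min RT | signal = calcium dye Fluo4 fluorescence | evaluation = B score from integrated fluorescence ratio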
MrgX1 ag: agonists of human MrgX1 receptor | AID 588627 | B-score at 10 µM | MrgX1-HEK293 cells, Fluo-4 calcium fluorescence, agonist mode; hits give high values | actives 0.44% (n = 310,000);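 active means calcium response B-score plate-corrected fluorescence ratio at least 3 library SD, with starting fluorescence B-score inside 5 SD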
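Assay system: MrgX1-expressing HEK293 cells / Amount: fifteen thousand cells per well / Doses: test compound in the initial addition of three / Timing: cells plated overnight, dye loaded 0.5 h 37 °C, 0.5 h room temperature / Technique: kinetic calcium dye fluorescence, Fluo-4 NW / Control set: positive and negative controls per plate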
RGS4 block: human RGS4 inhibition. P49798. HEK293 M3R/RGS4 inducible, Fluo-4 calcium flux; hits give high values; triggered by carbachol at its EC20. B-score at 10 µM. actives 0.45% (n = 310,000). AID 463165;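 active means B-score, a plate-corrected calcium signal, over three deviations above library mean, with baseline fluorescence within five deviations of library mean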;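 further: RGS4 expression induced by doxycycline in cells with stable M3 receptor; B-score is computed from the integrated fluorescence ratio over baseline after carbachol; higher B-score means a larger calcium signal and so more RGS4 inhibition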
Target sequence (P49798 whole entry, looked up): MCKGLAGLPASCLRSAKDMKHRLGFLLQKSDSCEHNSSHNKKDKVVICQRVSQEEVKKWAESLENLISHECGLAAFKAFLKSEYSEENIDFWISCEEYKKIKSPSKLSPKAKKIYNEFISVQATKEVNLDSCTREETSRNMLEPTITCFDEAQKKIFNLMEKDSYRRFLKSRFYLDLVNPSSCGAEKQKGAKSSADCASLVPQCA
MrgX1 allo act: human MrgX1 positive allosteric modulation, primary screen; Q96LB2; MrgX1-HEK293, Fluo-4 calcium flux, FDSS; hits give high values; B-score at 10 µM; actives 0.63% (n = 310,000); AID 588675;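 active means plate-corrected calcium response at least 3 library SD above typical, normal starting fluorescence, not activating the receptor alone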;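 further: compound read alongside a low EC10 to EC30 dose of BAM8-22 agonist; peak minus trough fluorescence over baseline measured at the second addition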
Each line names hits and unclear results; the compound was inactive in the other large screens.

COCCn1c(SCC(=O)N(C(C)C)C(C)C)nnc1-c1cc2ccccc2cc1O	MrgX1 allo act 6.57
CN(CC(=O)Nc1ccc(Cl)cc1)C(=O)CNC(=O)c1ccc(Br)o1	none
Cc1cc(C)n(CC(=O)N/N=C/c2cccs2)n1	MrgX1 antagonist -4.62
CC(C)Oc1ccc(/C(O)=C2/C(=O)C(=O)N(CCN3CCNCC3)C2c2ccc(C(C)C)cc2)cc1 (stereo unspecified)	none
CCc1ccccc1NC(=O)CSc1nc(-c2ccccc2)nn1C(=O)c1cccc([N+](=O)[O-])c1	none
CCS(=O)(=O)C1=NN2C(=N)/C(=C\c3ccc(OC(=O)c4ccco4)cc3)C(=O)N=C2S1	MrgX1 allo act 8.56
CC(=O)CCc1oc2ccc([N+](=O)[O-])cc2c1-c1ccc(C)o1	none
COc1ccc(O[C@H]2C=C[C@@H](c3ccccc3)O[C@@H]2COC(=O)CC/C(C)=N/OC[C@@H](O)COCc2ccco2)cc1	RGS4 pot -9.69
CCCCOc1ccc(C(=O)NCC(=O)NCC(c2ccc(OC)cc2)N2CCCC2)cc1 (stereo unspecified)	none
Brc1cccc(CN2CCN(c3ncccn3)CC2)c1	none
CCOC1=C/C(=C/c2c(N)n3oc(C)cc3nc2=O)C=CC1=O	MrgX1 allo act 8.62
COCCCNC(=O)c1cccn2c(=O)c3cc4ccccc4cc3nc12	MrgX1 antagonist -8.48
NS(=O)(=O)c1ccc(CCNCc2cc(Cl)ccc2OCc2ccccc2)cc1	MrgX1 antagonist -7.16
COc1ccc(CCNC(=O)CSc2nc3cc(Cl)ccc3o2)cc1OC	none
O=C(Nc1c(C(=O)N2CCCCC2)cnn1-c1ccccc1)c1ccccc1F	none
Cc1ccc(S(=O)(=O)N2CCN(C(=O)C3=COCCO3)CC2)cc1C	none
CCOc1cc(/C=N/N=C/c2ccc(O)c(OCC)c2)ccc1O	none
CCN(CC)CCC(=O)N1c2ccccc2Sc2ccc(Cl)cc21	none
Cc1ccc2ccccc2[n+]1CCCS(=O)(=O)[O-]	none
OC(CN1CCN(c2ccccn2)CC1)Cn1c2ccc(Cl)cc2c2cc(Cl)ccc21 (stereo unspecified)	none
CCOC(=O)c1c(NC(=S)Nc2ccccc2)sc2c1CCN(CCc1ccccc1)C2	MrgX1 antagonist -5 (no result: RGS4 pot, RGS4 block)
Cc1ccc(NC(=O)CSc2ncn(-c3ccccc3)n2)cc1C	none
Cc1cccc(NC(=O)Nc2cc(C)cc(C)n2)c1	none
COc1ccc(-c2n(CC(=O)OC3CC(C)CCC3C(C)C)c3ccccc3[n+]2C)cc1 (stereo unspecified)	RGS4 pot -7.3 (no result: MrgX1 antagonist, MrgX1 ag, MrgX1 allo act)
O=C(NCCCN1CCOCC1)c1cc(-c2ccc(Cl)s2)nc2ccccc12	MrgX1 antagonist -7.4
Cc1ccc(NC(=O)Nc2ccon2)cc1Cl	none
COc1cc(/C=C2/C(=N)N3N=C(C)SC3=NC2=O)ccc1OS(=O)(=O)c1ccc(C)cc1	none
Nc1nc2ccc([N+](=O)[O-])c(N)c2s1	none
Cc1cc2nc(-c3ccc(SCc4ccc(C#N)cc4)nc3)[nH]c2cc1C	MrgX1 antagonist -6.1
CCN(c1ccccc1)S(=O)(=O)c1ccc(C(=O)N(CCN(C)C)c2nc3c(F)cc(F)cc3s2)cc1	RGS4 block 14
Cc1cc(/C=N/n2c(COc3ccccc3C)nc3ccccc3c2=O)c(O)c([N+](=O)[O-])c1	MrgX1 antagonist -6.5
COc1cccc(OC(=O)c2cc3ccccc3oc2=O)c1	MrgX1 antagonist -5
CCOC(=O)c1[nH]c2cc(OC)c(OC)cc2c1NC(=O)C(C)N1CCN(Cc2ccccc2)CC1 (stereo unspecified)	RGS4 pot -8.7
CCOP(=O)(c1ccc(N(C)C)cc1)C(O)c1cc(OC)c(OC)c(OC)c1 (stereo unspecified)	MrgX1 antagonist -4.83
CCOC(=O)C1=NN(C(=O)c2ccc(C)cc2)C(O)(c2ccc(Cl)cc2)C1 (stereo unspecified)	RGS4 pot -9.33, MrgX1 ag 53.6
CSc1ccccc1NC(=S)NC1CCCCC1	none
COc1cc(/C=C2/C(=N)N3OC(C)=CC3=NC2=O)ccc1OCCOc1ccc(C)cc1	MrgX1 antagonist -4.94
CSc1ccccc1OCc1cc(C(=O)NC2CCc3ccccc32)no1 (stereo unspecified)	none
Cc1cc(NS(=O)(=O)c2ccc(NC(=O)c3cc(-c4ccccc4Cl)nc4ccccc34)cc2)no1	MrgX1 ag 34
Cc1cccc(C)c1-n1cccc1/C=C1\SC(=S)N(c2cccc(C(=O)O)c2)C1=O	RGS4 pot -7.58
O=C(OCn1nnc2ccccc2c1=O)c1ccc(O)cc1	MrgX1 allo act 12
Cc1c(OCC(=O)N2C[C@H]3C[C@@H](C2)c2cccc(=O)n2C3)ccc2c3c(c(=O)oc12)CCCC3	RGS4 pot -7.09
COC(=O)CC1=NN(c2nc3ccccc3s2)C(=O)/C1=C/N(C)C	MrgX1 allo act 15
O=C(Cc1c(F)cccc1Cl)NNC(=S)Nc1ccc(S(=O)(=O)Nc2ncccn2)cc1	none
CC12CCC3(CO)COC(c4ccccc4O1)C2C3 (stereo unspecified)	none
N=C(N)SCc1ccc(O)c([N+](=O)[O-])c1	none
CC(/C=C/c1ccc(N(C)C)cc1)=N\N=C(/N)SC1CC(=O)N(c2ccc(C(=O)O)cc2)C1=O (stereo unspecified)	none
Cc1ccc(C2C(C#N)=C(N)Oc3c2sc2ccccc32)o1 (stereo unspecified)	MrgX1 allo act 9.16
COc1ccc(C(=O)CCC(=O)N2CCN(c3ccc(C)cc3)C(C)C2)cc1 (stereo unspecified)	none
Cn1cc(/C=C(\C(=O)O)C(C(=O)O)=C2CCCCC2)c2ccccc21	MrgX1 antagonist -4.79
Cc1ccc(Oc2ncccc2/C=N/OCc2ccc(Cl)c(Cl)c2)cc1	MrgX1 allo act 8.6
C1CCCN(CCCCN2CCCCCC2)CC1	none
NCC(O)(c1ccc(Cl)cc1)c1ccc(Cl)cc1	MrgX1 ag 37.1
O=C(O)c1ccc(Oc2ccc(S(=O)(=O)c3ccc(C(=O)O)c(C(=O)O)c3)cc2)cc1	none
CCOC(=O)C1CCN(C2=NC(=O)/C(=C/c3ccc(Cl)cc3)S2)CC1	none
O=C(O)c1ccc(/C=C2/SC(=S)N(Cc3ccccc3)C2=O)cc1	none
NC(=O)c1ccccc1NC(=O)c1cccc(C(=O)Nc2ccccc2C(N)=O)n1	none
CC(=O)c1ccc(OCCCC(=O)NC(C)c2ccc(S(N)(=O)=O)cc2)cc1 (stereo unspecified)	MrgX1 allo act 6.64
CCO[C@@H]1OC(C(=O)N2CCN(Cc3ccc4c(c3)OCO4)CC2)=C[C@H](c2coc3ccccc3c2=O)[C@H]1CCCO	MrgX1 antagonist -5.07
CC(C)NCC(O)COCCOc1ccc(C(C)(C)C)cc1 (stereo unspecified)	MrgX1 antagonist -5.2
CC1(C)CC(=O)C2=C(C1)Nc1ccccc1S2	none
CC(C)Sc1nc(N2CCCC2)c2c(c1C#N)CC(C)(C)OC2	RGS4 pot -7.2
CCOc1ccc(OCCCC(=O)N(C)CC(=O)Nc2ccc(N3CCOCC3)cc2)cc1	none
CC(=O)Oc1cc(O)c2c(=O)c(OC(C)=O)c(-c3ccc(OC(C)=O)c(OC(C)=O)c3)oc2c1	MrgX1 allo act 8
